Data reported in ChEMBL document CHEMBL1158515, “Novel selective thiazoleacetic acids as CRTH2 antagonists developed from in silico derived hits. Part 1” (Bioorg Med Chem Lett, 2010).

Columns and labels:
[1] = biological target: T1, Prostaglandin D2 receptor 2 (Homo sapiens, UniProt Q9Y5Y4); assay: Displacement of[3H]PGD2 from human CRTH2 receptor expressed in african green monkey COS7 cells; type: cell-based, COS-7
T1 sequence (Q9Y5Y4 whole entry): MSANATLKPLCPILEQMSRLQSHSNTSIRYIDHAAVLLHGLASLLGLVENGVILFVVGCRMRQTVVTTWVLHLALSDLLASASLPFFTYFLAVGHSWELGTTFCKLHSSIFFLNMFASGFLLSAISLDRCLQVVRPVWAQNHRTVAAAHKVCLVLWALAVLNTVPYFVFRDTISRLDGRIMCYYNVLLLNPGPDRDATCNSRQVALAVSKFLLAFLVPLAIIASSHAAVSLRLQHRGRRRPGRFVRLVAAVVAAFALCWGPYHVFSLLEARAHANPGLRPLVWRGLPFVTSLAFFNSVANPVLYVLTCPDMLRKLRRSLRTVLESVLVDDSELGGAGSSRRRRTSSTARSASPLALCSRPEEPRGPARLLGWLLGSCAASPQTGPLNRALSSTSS
How it was run: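 Equilibrium competition binding against [³H]PGD₂ on stably transfected COS7 cells expressing human CRTH2. Nonspecific binding defined with […] unlabelled PGD₂. IC50 reported.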

[2] = biological target: T2, Prostaglandin D2 receptor 2 (Homo sapiens) (UniProt Q9Y5Y4); assay: Antagonist activity at human CRTH2 receptor expressed in HEK285-7 cells assessed as inhibition of beta arrestin translocation by bioluminescence resonance energy transfer assay relative to control; type: functional, cell-based
T2 sequence (whole entry): T1 sequence (Q9Y5Y4 whole entry)
How it was run: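 Same BRET2 β-arrestin2 translocation format in CRTH2-transfected HEK385-7 cells: 5 min antagonist preincubation, then PGD₂ at about 75–80% of maximal agonist efficacy for 5 min, DeepBlueC coelenterazine, 515/400 nm ratio. Value is antagonist efficacy expressed as percent.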

[3] = biological target: T1, Prostaglandin D2 receptor 2; assay: Antagonist activity at human CRTH2 receptor expressed in HEK285-7 cells assessed as inhibition of beta arrestin translocation by bioluminescence resonance energy transfer assay; type: functional, cell-based
How it was run: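 BRET2 readout in HEK385-7 cells transfected with CRTH2 (GFP2-β-arrestin2 acceptor, receptor-Rluc donor). Cells preincubated with antagonist 5 min with shaking, then PGD₂ added at a level eliciting about 75–80% of maximal agonist response, 5 min more. DeepBlueC coelenterazine injected; emission read 5 s later at 400 and 515 nm; signal = 515/400 ratio. IC50 derived.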

Structure (SMILES) | IC50 [1] [nM] | Efficacy [2] [%] | IC50 [3] [nM]
CN(C)c1ccc(-c2nc(-c3ccc(Br)cc3)c(CC(=O)O)s2)cc1 | 460 | > 70 | –
O=C(O)Cc1sc(Nc2ccc(C(F)(F)F)cc2)nc1-c1ccc(Cl)cc1 | 700 | > 70 | 1100
O=C(O)Cc1sc(Nc2ccccc2)nc1-c1ccc(Cl)cc1 | 100 | > 70 | 1300
COc1ccc(-c2nc(-c3ccc(Br)cc3)c(CC(=O)O)s2)cc1 | 390 | > 70 | –
O=C(O)Cc1sc(Cc2ccc3ccccc3c2)nc1-c1ccc(Cl)cc1 | 41 | > 70 | 570
O=C(O)Cc1sc(Cc2ccccc2-c2ccccc2)nc1-c1ccc(F)cc1 | 24 | > 70 | 370
O=C(O)Cc1sc(Cc2ccccc2Br)nc1-c1ccc(F)cc1 | 700 | > 70 | > 100000
O=C(O)Cc1sc(-c2ccc(Cl)cc2)nc1-c1ccccc1 | 990 | > 70 | 1600
COc1ccccc1-c1ccccc1Cc1nc(-c2ccc(F)cc2)c(CC(=O)O)s1 | 170 | > 70 | > 100000
O=C(O)Cc1sc(Nc2ccccc2F)nc1-c1ccc(Oc2ccccc2)cc1 | 210 | > 70 | > 100000
O=C(O)Cc1sc(Cc2ccc(Cl)cc2)nc1-c1ccc(Oc2ccccc2)cc1 | 3.7 | > 70 | 66
N#Cc1ccc(-c2ccccc2Cc2nc(-c3ccc(F)cc3)c(CC(=O)O)s2)cc1 | 170 | 30 | 190
COc1ccc(-c2nc(-c3ccc(Oc4ccccc4)cc3)sc2CC(=O)O)cc1 | 470 | > 70 | 1600
O=C(O)Cc1sc(Nc2ccc(F)cc2)nc1-c1ccc(Oc2ccccc2)cc1 | 89 | > 70 | 540
O=C(O)Cc1sc(Nc2ccccc2)nc1-c1ccc(F)cc1 | 650 | > 70 | 1300
O=C(O)Cc1sc(Nc2ccc(Cl)cc2)nc1-c1ccc(-c2ccccc2)cc1 | 940 | 20 | 3800
Cc1ccc(-c2nc(-c3ccc(Cl)cc3)sc2CC(=O)O)c(C)c1 | 990 | > 70 | –
COc1ccc(Nc2nc(-c3ccccc3)c(CC(=O)O)s2)cc1 | 940 | > 70 | 1500
COc1ccccc1Nc1nc(-c2ccc(F)cc2)c(CC(=O)O)s1 | 1500 | > 70 | 2100
Cc1ccc(Cc2nc(-c3ccccc3)c(CC(=O)O)s2)cc1 | 250 | > 70 | 1800
O=C(O)Cc1sc(Cc2ccccc2-c2cccc(OC(F)(F)F)c2)nc1-c1ccc(F)cc1 | 160 | > 70 | > 100000
COc1ccccc1-c1nc(-c2ccc(Br)cc2)c(CC(=O)O)s1 | 350 | > 70 | –
COc1ccc(-c2ccccc2Cc2nc(-c3ccc(F)cc3)c(CC(=O)O)s2)cc1 | 72 | > 70 | 270
O=C(O)Cc1sc(-c2ccc(Oc3ccccc3)cc2)nc1-c1ccccc1 | 160 | > 70 | 660
O=C(O)Cc1sc(Nc2ccccc2Cl)nc1-c1ccc(Oc2ccccc2)cc1 | 130 | > 70 | > 100000

Structure (SMILES) | IC50 [1] [nM] | Efficacy [2] [%] | IC50 [3] [nM]
O=C(O)Cc1sc(-c2ccccc2)nc1-c1ccc(F)cc1 | 860 | > 70 | 3500
O=C(O)Cc1sc(Nc2ccccc2)nc1-c1ccc(-c2ccccc2)cc1 | 660 | > 70 | 1200
O=C(O)Cc1sc(-c2ccccc2)nc1-c1ccccc1 | 870 | > 70 | 2500
O=C(O)Cc1sc(Cc2ccccc2-c2ccc3c(c2)OCO3)nc1-c1ccc(F)cc1 | 24 | > 70 | 1500
COc1ccccc1Nc1nc(-c2ccc(-c3ccccc3)cc2)c(CC(=O)O)s1 | 310 | > 70 | 1900
O=C(O)Cc1sc(-c2ccc(F)cc2)nc1-c1ccccc1 | 1500 | > 70 | 3700
COc1ccc(Cc2nc(-c3ccccc3)c(CC(=O)O)s2)cc1OC | 330 | > 70 | 3800
O=C(O)Cc1sc(Cc2ccc(Cl)cc2)nc1-c1ccccc1 | 88 | > 70 | 580
COc1ccc(-c2nc(-c3ccccc3)sc2CC(=O)O)cc1 | 7000 | > 70 | 5000
CC(C)c1ccc(Nc2nc(-c3ccc(Cl)cc3)c(CC(=O)O)s2)cc1 | 1200 | > 70 | 16000
COc1ccc(-c2nc(-c3ccc(OC)cc3)c(CC(=O)O)s2)cc1 | 4100 | > 70 | –
O=C(O)Cc1sc(Nc2ccc(Cl)cc2)nc1-c1ccc(F)cc1 | 960 | > 70 | 1900
O=C(O)Cc1sc(Nc2ccccc2)nc1-c1ccccc1 | 350 | > 70 | 1500
COc1ccccc1Nc1nc(-c2ccc(Oc3ccccc3)cc2)c(CC(=O)O)s1 | 49 | > 70 | 480
O=C(O)Cc1sc(Cc2ccccc2-c2ccccc2)nc1-c1ccc(Cl)cc1 | 41 | > 70 | 510
N#Cc1cccc(-c2ccccc2Cc2nc(-c3ccc(F)cc3)c(CC(=O)O)s2)c1 | 340 | > 70 | > 100000
COc1ccc(-c2nc(-c3ccccc3)c(CC(=O)O)s2)cc1 | 820 | > 70 | 1700
O=C(O)Cc1sc(Cc2ccccc2)nc1-c1ccc(Cl)cc1 | 180 | > 70 | 4100
COc1ccc(-c2nc(-c3ccc(Cl)cc3)sc2CC(=O)O)cc1 | 210 | > 70 | –
COc1ccc(-c2nc(Nc3ccccc3)sc2CC(=O)O)cc1 | 1900 | > 70 | 2400
O=C(O)Cc1sc(Nc2ccccc2)nc1-c1ccc(Oc2ccccc2)cc1 | 84 | > 70 | 350
O=C(O)Cc1sc(-c2ccccc2)nc1-c1ccc(-c2ccccc2)cc1 | 38 | > 70 | 630
O=C(O)Cc1sc(Cc2ccccc2)nc1-c1ccc(F)cc1 | 140 | 30 | 180
COc1ccc(-c2nc(Cc3ccc(Cl)cc3)sc2CC(=O)O)cc1 | 360 | > 70 | 850
CCc1ccc(-c2nc(-c3ccccc3OC)sc2CC(=O)O)cc1 | 1400 | > 70 | –
